ChEMBL document CHEMBL4118023, “Bioactive Pentacyclic Triterpene Ester Derivatives from Alnus viridis ssp. viridis Bark” (J Nat Prod, 2017)

Assays:
[1] = Selectivity index, ratio of IC50 for human MRC5 cells to IC50 for human A375 cells; format: toxicity; settings: MRC5 cells versus A375 cells, read-out: Ratio IC50
Procedure, shortened: (§1)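 Selectivity index is the IC50 in noncancerous MRC5 cells divided by the IC50 in the cancer line.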

[2] = test system: A-375; experiment: Cytotoxicity against human A375 cells assessed as reduction in cell viability after 48 hrs by MTT assay; format: functional, cell-based; settings: for IC50: A-375, 48 h
Procedure, shortened: (§2)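 Cells seeded at 1 × 10^4 per well, 24 h at 37 °C, 5% CO2, in RPMI-1640 with 10% FBS, penicillin and streptomycin. Compounds were prepared from DMSO stocks (50 mg/mL) and added at 2.5–50.0 μg/mL for 48 h; DMSO controls. MTT read-out; IC50 taken from a sigmoidal dose–response fit of % viability versus log concentration by nonlinear regression.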

[3] = test system: MRC5; experiment: Cytotoxicity against human MRC5 cells assessed as reduction in cell viability after 48 hrs by MTT assay; format: cell-based; settings: MRC5, 48 h; procedure, shortened: as §2
[4] = Selectivity index, ratio of IC50 for human MRC5 cells to IC50 for human A549 cells; format: toxicity; settings: MRC5 cells versus A549 cells, read-out: Ratio IC50; procedure, shortened: as §1
[5] = test system: A549; experiment: Cytotoxicity against human A549 cells assessed as reduction in cell viability after 48 hrs by MTT assay; format: functional, cell-based; settings: for IC50: A549, 48 h; procedure, shortened: as §2
[6] = test system: A549; experiment: Induction of apoptosis in human A549 cells assessed as early apoptotic cells at cytotoxic IC50 after 24 hrs by Annexin V-FITC/propidium iodide staining based flow cytometry (reference value: 2.25%); format: functional
[7] = test system: A549; experiment: Induction of apoptosis in human A549 cells assessed as late apoptotic cells at cytotoxic IC50 after 24 hrs by Annexin V-FITC/propidium iodide staining based flow cytometry (reference value: 1.02%); format: functional
[8] = test system: A549; experiment: Induction of apoptosis in human A549 cells assessed as necrotic cells at cytotoxic IC50 after 24 hrs by Annexin V-FITC/propidium iodide staining based flow cytometry (reference value: 0.71%); format: functional
[9] = test system: A549; experiment: Induction of apoptosis in human A549 cells assessed as live cells at cytotoxic IC50 after 24 hrs by Annexin V-FITC/propidium iodide staining based flow cytometry (reference value: 96.02%); format: functional

SMILES | selectivity ratio [1] | Activity [2] | IC50 [2] | IC50 [3] | selectivity ratio [4] | Activity [5] | IC50 [5] | Activity [6] | Activity [7] | Activity [8] | Activity [9]
C=C(C)[C@@H]1CC[C@]2(C(=O)O)CC[C@]3(C)[C@H](CC[C@@H]4[C@@]5(C)C[C@@H](OC(=O)/C=C/c6ccc(O)c(O)c6)[C@H](O)C(C)(C)[C@@H]5CC[C@]43C)[C@@H]12 | 1.25 | Dose-dependent effect | 6.3 µM | 7.9 µM | 0.5 | Dose-dependent effect | 15.8 µM | – | – | – | –
C=C(C)[C@@H]1CC[C@]2(C(=O)O)CC[C@]3(CO)[C@H](CC[C@@H]4[C@@]5(C)C[C@@H](OC(=O)/C=C/c6ccc(O)c(O)c6)[C@H](OC(=O)/C=C\c6ccc(O)cc6)C(C)(C)[C@@H]5CC[C@]43C)[C@@H]12 | 2.66 | Dose-dependent effect | 3.8 µM | 10 µM | 2 | Dose-dependent effect | 5 µM | 11.92% | 0.28% | 0.93% | 86.87%
CC1(C)CC[C@]2(C(=O)O)CC[C@]3(C)C(=CC[C@@H]4[C@@]5(C)C[C@@H](OC(=O)/C=C/c6ccc(O)c(O)c6)[C@H](O)C(C)(C)[C@@H]5CC[C@]43C)[C@@H]2C1 | 0.67 | Dose-dependent effect | 11.8 µM | 7.9 µM | 1.66 | Dose-dependent effect | 4.7 µM | – | – | – | –
C=C(C)[C@@H]1CC[C@]2(C(=O)O)CC[C@]3(CO)[C@H](CC[C@@H]4[C@@]5(C)C[C@@H](OC(=O)/C=C/c6ccc(O)c(O)c6)[C@H](O)C(C)(C)[C@@H]5CC[C@]43C)[C@@H]12 | 1.6 | Dose-dependent effect | 11.5 µM | 18.5 µM | 1.2 | Dose-dependent effect | 15.4 µM | – | – | – | –
C=C(C)[C@@H]1CC[C@]2(C(=O)O)CC[C@]3(CO)[C@H](CC[C@@H]4[C@@]5(C)C[C@@H](OC(=O)/C=C/c6ccc(O)c(O)c6)[C@H](OC(=O)/C=C/c6ccc(O)cc6)C(C)(C)[C@@H]5CC[C@]43C)[C@@H]12 | 1.25 | Dose-dependent effect | 6.3 µM | 7.8 µM | 1.25 | Dose-dependent effect | 6.3 µM | – | – | – | –
C=C(C)[C@@H]1CC[C@]2(C(=O)O)CC[C@]3(C)[C@H](CC[C@@H]4[C@@]5(C)CC[C@H](O)C(C)(C)[C@@H]5CC[C@]43C)[C@@H]12 [BETULINIC ACID] | 0.75 | – | 43.7 µM | 32.8 µM | 0.75 | – | 43.7 µM | 5.66% | 2.24% | 1.3% | 90.8%
C=C(C)[C@@H]1CC[C@]2(C(=O)O)CC[C@]3(COC(=O)/C=C/c4ccc(O)c(O)c4)[C@H](CC[C@@H]4[C@@]5(C)CCC(=O)C(C)(C)[C@@H]5CC[C@]43C)[C@@H]12 | 1.25 | Dose-dependent effect | 7.7 µM | 9.7 µM | 0.63 | Dose-dependent effect | 15.5 µM | – | – | – | –
